Rev-erbA mod – Rev-erb alpha (human) modulation; P20393; Rev-erbα–FITC-DNA binding, fluorescence polarization, 90 min; activity, % at 10 µM; actives 0.79% (n = 370,000); AID 1259318;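 active = activity above about 14%, limit read from the data; passing the limit was not always enough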;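 also: 0% = DMSO wells with 35 nM protein and 100% = DMSO wells with 750 nM protein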
Target sequence (P20393 whole entry, looked up): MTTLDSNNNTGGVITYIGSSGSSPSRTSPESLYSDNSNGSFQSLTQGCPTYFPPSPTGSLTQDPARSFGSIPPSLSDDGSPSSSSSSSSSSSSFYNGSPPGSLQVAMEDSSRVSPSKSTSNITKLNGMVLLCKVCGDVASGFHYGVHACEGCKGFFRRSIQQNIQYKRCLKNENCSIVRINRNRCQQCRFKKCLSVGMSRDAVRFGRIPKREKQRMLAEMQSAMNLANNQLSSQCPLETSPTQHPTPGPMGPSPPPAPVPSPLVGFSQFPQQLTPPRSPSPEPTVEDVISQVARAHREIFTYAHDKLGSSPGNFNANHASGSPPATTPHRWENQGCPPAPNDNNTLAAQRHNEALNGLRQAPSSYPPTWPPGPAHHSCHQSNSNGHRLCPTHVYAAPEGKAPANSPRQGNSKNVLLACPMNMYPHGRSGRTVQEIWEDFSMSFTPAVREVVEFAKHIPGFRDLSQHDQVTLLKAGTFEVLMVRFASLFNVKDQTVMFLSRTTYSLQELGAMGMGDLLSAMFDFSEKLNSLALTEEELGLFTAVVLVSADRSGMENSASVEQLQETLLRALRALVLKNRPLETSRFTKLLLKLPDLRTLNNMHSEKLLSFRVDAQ
Neddyl block – cullin neddylation inhibition | AID 651699 | actives 0.58% (n = 360,000) | calls only at 25 µM | TR-FRET cullin neddylation, biochemical; in the data active = inhibition above about 36%
PG9 binder – binds the HIV-1 gp120 antibody PG9 | inhibition, % at 6.7 µM | TR-FRET gp120-PG9 antibody binding | actives 0.43% (n = 360,000); in the data active = inhibition above about 8.5%
NR2E3 ag-1 – agonists of human NR2E3 nuclear receptor; actives 0.35% (n = 360,000); AID 602229; CHO-S Gal4-NCOR/VP16-NR2E3 two-hybrid, luciferase; inhibition of corepressor binding, % at 3.98 µM; Q9Y5X4;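 active = inhibition above the mean of all tested compounds plus 3 SD, cut at about 70% in these data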;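 also: 0% = DMSO with NR2E3 transfected cells and 100% = cells lacking NR2E3 construct; higher means lower luciferase signal from less NR2E3 corepressor binding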
NR2E3 ag-2 – activates human photoreceptor nuclear receptor NR2E3. inhibition of corepressor binding, % at 4.78 µM. actives 0.12% (n = 320,000). AID 2300. GST-NR2E3/biotin-RetCOR TR-FRET, 1536-well;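 active = percent inhibition above the cutoff of mean plus 3 SD of all tested compounds, set per screening campaign, cut at about 20% in these data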;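 also: 0% = DMSO wells and 100% = biotin wells as full block of FRET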
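Material: NR2E3–RetCOR corepressor complex / Incubation: Compound–protein incubation for 5 h at 4 °C / Dosing: compound at 4.8 µM, single dose / Detection: time-resolved FRET / Benchmarks: high control biotin, low control 0.6% DMSO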
Neddyl conf – cullin neddylation inhibition, confirmation | AID 652217 | TR-FRET cullin neddylation biochemical assay | calls only at 25 µM | shares compounds with Neddyl block | actives 13% (n = 1,800); in the data active = inhibition above about 40%;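 also: neddylation substrate is the cullin 1 ring ligase complex with SKP2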
An asterisk follows results filed as active; i = inactive; · = no result given; + = active, no number. A selection: hits, their analogues and other compounds. The true share with any hit is near 2%.

SMILES	Rev-erbA mod	Neddyl block	PG9 binder	NR2E3 ag-1	NR2E3 ag-2	Neddyl conf
COc1cc(CC(=O)OCC(=O)N2CCCCC2C)cc(OC)c1OC (stereo not given)	-5	i	2	-21	-1	·
O=S(=O)(c1ccc2c(c1)OCCO2)N1CCN(c2ncnc3sccc23)CC1	2	i	-1	87*	-2	·
C[C@H](CCC(=O)O)[C@H]1CCC2C3C(=O)CC4CC(=O)CC[C@]4(C)C3CC(=O)[C@@]21C (stereo not given in full)	6	·	·	·	·	·
CCOC(=O)C1=C(COC(=O)/C=C/c2ccc(SC)cc2)NC(=O)NC1C (stereo not given)	6	+	0	1	2	·
COc1cccc(CNC(=O)C2C3C=CC4(CN(Cc5ccccc5)C(=O)C24)O3)c1OC (stereo not given)	-2	·	·	·	·	·
Cc1cc(C)c2c3c(sc2n1)C(c1cccc(F)c1)C(C#N)=C(N)O3 (stereo not given)	1	+	2	12	3	·
COc1cccc(C(NC(C)=O)c2nc(-c3ccc(F)cc3OC)cs2)c1 (stereo not given)	-3	i	-1	1	·	·
Cc1cc(N2CCOCC2)n2ncc(-c3ccccc3)c2n1	3	·	0	-37	3	·
Cc1cc(C(=O)COC(=O)c2ccccc2NCCO)c(C)n1CC1CCCO1 (stereo not given)	1	·	-1	13	1	·
COc1ccc(/C(O)=C2/C(=O)C(=O)N(CCN(C)C)C2c2ccccc2)cc1Cl (stereo not given)	-3	i	8.7*	-21	8	·
COc1ccc2sc(NC(=O)c3ccco3)nc2c1	-4	+	0	-104	3	i
CCOc1ccccc1N(C(=O)c1snc(C(N)=O)c1N)C(C(=O)NCC1CCCO1)c1ccc2ncccc2c1 (stereo not given)	8	+	-1	-31	-1	i
O=C(CCn1cnc2ccccc21)N/N=C/c1ccccc1O	-5	+	-3	7	-1	i
CCCCC(=O)N(C)c1c(CC)nc2c(OCCOc3ccccc3)cccn12	-6	i	-1	16	·	·
O=C(CNC(=O)c1ccccc1Br)N/N=C/c1ccccc1O	4	+	-2	-17	1	i
CCOC(=O)CC[C@@]1(C(=O)OCC)C[C@@H](CC(=O)NCCCN2CCCC2=O)C(=O)N2CCCC=C21	1	·	·	·	·	·
O=C(/C=C/c1cccc(F)c1)NCc1ccc2c(c1)OCO2	1	i	-2	-10	2	·
CC(=O)Nc1cccc(NC(=O)CN2c3cccc4cccc(c34)S2(=O)=O)c1	4	+	-1	-31	5	i
CC(=O)Nc1cccc(N/C=C(\C=O)c2nc3ccccc3o2)c1	7	+	2	-54	-1	i
CN1CCCCC(NC(=O)c2cccc([N+](=O)[O-])c2)C1=O (stereo not given)	4	·	1	·	·	·
Cc1onc(-c2ccccc2Cl)c1C(=O)Nc1ccc(F)c(F)c1	1	i	1	8	2	·
Cc1ccc(C(=O)NC2CCCCN(Cc3cccc(F)c3)C2=O)cc1 (stereo not given)	4	·	·	·	·	·
CN(CCOC(=O)c1occ2ccccc12)C1CN(Cc2cn(Cc3ccccc3Cl)nn2)S(=O)(=O)C1 (stereo not given)	-3	·	·	·	·	·
O=C1c2cccc3c([N+](=O)[O-])ccc(c23)C(=O)N1c1nccs1	-5	+	-1	-7	0	·
Cc1ccc(CSc2nnc(-c3ccccc3)n2Cc2ccco2)cc1	2	·	·	·	·	·
SMILES	Rev-erbA mod	Neddyl block	PG9 binder	NR2E3 ag-1	NR2E3 ag-2	Neddyl conf
OC1CCN(c2c3c(nc4cc(-c5ccc(Cl)cc5)nn24)CCC3)CC1	8	+	-1	-14	3	i
Cc1cc(-n2c(C)cc(C(=O)COc3ccc4ccc(=O)oc4c3)c2C)no1	-4	+	0	-27	-1	·
CCCCN1C(=O)C(CC(=O)NC2CCCC2)CC(C(=O)N2CCCCCC2)=C1C (stereo not given)	3	i	-3	-8	·	·
CS(=O)(=O)OC12CCCN(C1)/C(=C/c1ccc(Cl)cc1)C2 (stereo not given)	-3	·	·	·	·	·
Cc1cc(NC(=O)COC(=O)c2nccnc2N)n(-c2ccccc2)n1	0	+	-1	11	-3	·
Cc1nc(C(=O)NCCO)cc2c1[nH]c1ccccc12	-1	i	-2	-6	·	·
O=C(c1ccco1)N1N=C(c2cccs2)CC1c1ccc(F)cc1 (stereo not given)	8	+	0	-2	0	i
COc1ccc2oc(C(=O)NCC3CCCO3)c(C)c2c1 (stereo not given)	-8	·	-2	-139	0	·
C(=C\c1ccccc1)/CN1CCN(c2ncnc3c2oc2ccccc23)CC1	3	i	2	98*	1	·
CCOc1ccc2oc(C(=O)NCC3CCCO3)c(C)c2c1 (stereo not given)	-5	+	-2	-38	1	+
Cc1c(C)c2cc(Cl)c(OCc3nn[nH]n3)cc2oc1=O	4	+	0	-9	1	i
O=C(NC1CCCCC1)N(CCO)Cc1cc2cc3c(cc2[nH]c1=O)OCCO3	2	+	0	6	5	i
Nc1ccn(C2OC(COP(=O)(O)O)C(O)C2O)c(=O)n1 (stereo not given)	-1	i	-2	-1	·	·
CCCCNC(=O)c1ccc2nc(CC)c(N(C)Cc3ccc(OC)cc3)n2c1	-6	i	1	5	·	·
COc1cc(C(=O)OCC(=O)N2CC(C)OC(C)C2)cc(OC)c1OC (stereo not given)	-6	i	-2	-31	-1	·
COc1ccccc1/C=N/NC(=O)c1cc2c(ccc3ccccc32)o1	0	+	-1	-28	-2	i
Cc1ccc(S(=O)(=O)N2[C@@H](c3ccc(C(C)(C)C)cc3)C(C(=O)O)=CC[C@H]2c2ccc(C(C)C)cc2)cc1	-29	i	1	-4	·	·
CC(C)N1CCCCC(NC(=O)COCc2ccccc2)C1=O (stereo not given)	1	·	·	·	·	·
CCCNC(=O)c1ccccc1NC(=O)c1ccc2c(=O)n3c(nc2c1)CCC3	-5	+	0	-28	1	·
COc1ccc(/C=N/Nc2cc(C)nc3c(C)cccc23)cc1	-3	+	-3	-4	2	·
CC(CCc1ccccc1)NC(=S)NC(=O)c1ccco1 (stereo not given)	6	i	-5	11	-3	·
Cc1cc(=O)[nH]c(SCC(=O)Nc2ccc(F)cc2)c1C#N	3	i	2	-12	4	·
COc1cc(C)c(Cl)cc1S(=O)(=O)N1CCSC1	-6	i	1	-8	·	·

Source: PubChem
